Measured values from different studies.
Lines come from different studies, so protocols differ.
Target: Alpha-2A adrenergic receptor (ADRA2A, Homo sapiens, UniProt P08913)
Concentration: 10 µM
Sequence (P08913 1-465, as in one of the studies): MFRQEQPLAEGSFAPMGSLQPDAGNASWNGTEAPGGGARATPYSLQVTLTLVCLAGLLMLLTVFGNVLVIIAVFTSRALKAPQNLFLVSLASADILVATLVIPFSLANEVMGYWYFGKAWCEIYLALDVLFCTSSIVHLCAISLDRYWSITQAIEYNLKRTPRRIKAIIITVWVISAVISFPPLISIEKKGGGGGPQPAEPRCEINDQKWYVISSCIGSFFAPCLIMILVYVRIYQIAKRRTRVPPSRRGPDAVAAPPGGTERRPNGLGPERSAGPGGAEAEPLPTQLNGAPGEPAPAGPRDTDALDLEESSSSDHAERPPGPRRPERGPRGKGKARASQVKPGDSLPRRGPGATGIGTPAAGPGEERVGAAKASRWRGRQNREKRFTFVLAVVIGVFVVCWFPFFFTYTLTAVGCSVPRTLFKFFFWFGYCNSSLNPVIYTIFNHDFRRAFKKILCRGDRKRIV

`O=C1c2ccccc2C(=O)N1CC#Cc1ccc2c(c1)C=C([N+](=O)[O-])C(C(F)(F)F)O2` (centres unmarked) gave an inhibition of 88% (ligand displacement, radioligand).
With `CCN(Cc1ccccc1C(F)(F)F)C(=O)C1CCN(S(=O)(=O)c2ccc3[nH]ncc3c2)CC1` the inhibition was 37% (ligand displacement, radioligand).
`CC(=O)C1=C(C)N(c2cccc(C(F)(F)F)c2)C(=O)N[C@H]1c1ccc(C#N)nc1` gave an inhibition of -8.89% (ligand displacement).
For `Cc1cc(-c2nc(CN3CCNCC3)no2)cc2c1C(=O)N(Cc1ccc(OC(F)(F)F)cc1)C2`, the inhibition was 41% (ligand displacement, radioligand).
For `COc1cc(NC(C)=O)c(Cl)cc1C(=O)Nc1nccs1`, the inhibition was -7% (cell-free assay).
`CN([C@@H]1CCc2c(CC(=O)O)c3ccccc3n2C1)S(=O)(=O)c1ccc(F)cc1` has an inhibition of -3.89% (ligand displacement).
The inhibition of `CCN(CC)c1ccc(C2Nc3ccc(C(=O)c4ccccc4)cc3NC3=C2C(=O)CC(C)(C)C3)cc1` (centres unmarked) is reported as 5% (ligand displacement, radioligand).
With `CCCNc1nc2ccccc2n1Cc1ccc(Cl)cc1` the inhibition was 90.2% (ligand displacement).
`Ic1cccc2cnccc12` has an inhibition of 13% (ligand displacement, radioligand).
For `O=C(c1ccc(Cl)cc1)N(Cc1ccccc1)C1CCCCC1`, the inhibition was 4% (cell-free assay).
The inhibition of `N#Cc1cc(Cn2c(N3CCCC3)nc3ccccc32)ccc1F` is reported as 31.6% (ligand displacement).
